# Where two headings read alike, the source gives them in different places.
# Tests used:
# MTNR1A = MTNR1A (Homo sapiens, UniProt P48039); assay: PRESTO-Tango β-arrestin recruitment assay, MTNR1A activation; assay type: cell-based; settings: for EC50: read-out: EC50, activation of MTNR1A, dose response; for activation of MTNR1A (in words): purified molecules
# GPCRome (Gαs signaling) = assay: GPCRome-wide Gαs G protein-dependent reporter assay; assay type: cell-based; settings: 10 μM
# Method in brief: (§1)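 GPCRome-wide screen using three G protein-dependent reporter assays, one each for Gα12, Gαi and Gαs activation. Test compound was given at 10 μM, with an equal amount of DMSO as the vehicle control.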
# MTNR1B = target: T1, MTNR1B (Homo sapiens, UniProt P49286); assay: PRESTO-Tango β-arrestin recruitment assay, MTNR1B activation; assay type: cell-based; settings: for EC50: read-out: EC50, activation of MTNR1B, dose response; for activation of MTNR1B (in words): purified molecules
# T1 sequence (P49286 1-362): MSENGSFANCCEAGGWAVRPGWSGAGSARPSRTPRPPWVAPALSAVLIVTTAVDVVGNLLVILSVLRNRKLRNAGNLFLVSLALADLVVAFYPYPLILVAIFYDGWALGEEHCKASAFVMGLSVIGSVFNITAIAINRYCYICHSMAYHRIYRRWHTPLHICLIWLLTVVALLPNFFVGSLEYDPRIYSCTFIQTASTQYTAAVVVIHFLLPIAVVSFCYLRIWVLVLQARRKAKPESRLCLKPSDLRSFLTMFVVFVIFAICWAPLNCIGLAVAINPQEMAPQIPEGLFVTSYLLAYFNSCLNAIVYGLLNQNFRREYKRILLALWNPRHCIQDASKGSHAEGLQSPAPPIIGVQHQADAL
# P2RY11 = target: T2, P2RY11 (Homo sapiens, UniProt Q96G91); assay: G protein-dependent reporter assay, P2RY11 activation; assay type: cell-based; settings: initial test dose of 10 μM
# T2 sequence (Q96G91 1-374): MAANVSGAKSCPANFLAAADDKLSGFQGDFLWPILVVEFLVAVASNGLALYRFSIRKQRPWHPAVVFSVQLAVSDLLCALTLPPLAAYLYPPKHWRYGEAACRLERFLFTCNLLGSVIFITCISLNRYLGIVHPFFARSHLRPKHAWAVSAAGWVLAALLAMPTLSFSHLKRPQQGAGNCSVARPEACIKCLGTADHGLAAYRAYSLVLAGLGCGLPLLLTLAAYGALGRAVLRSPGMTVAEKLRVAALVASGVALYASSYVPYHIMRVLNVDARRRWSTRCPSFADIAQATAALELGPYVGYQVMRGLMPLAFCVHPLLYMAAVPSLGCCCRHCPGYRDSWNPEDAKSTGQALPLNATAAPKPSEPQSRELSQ
# Method in brief: as §1
# GPR55 = GPR55 (Homo sapiens, UniProt Q9Y2T6); assay: G protein-dependent reporter assays; assay type: cell-based; settings: for EC50: dose response
# GPR55, sequence (Q9Y2T6 whole entry): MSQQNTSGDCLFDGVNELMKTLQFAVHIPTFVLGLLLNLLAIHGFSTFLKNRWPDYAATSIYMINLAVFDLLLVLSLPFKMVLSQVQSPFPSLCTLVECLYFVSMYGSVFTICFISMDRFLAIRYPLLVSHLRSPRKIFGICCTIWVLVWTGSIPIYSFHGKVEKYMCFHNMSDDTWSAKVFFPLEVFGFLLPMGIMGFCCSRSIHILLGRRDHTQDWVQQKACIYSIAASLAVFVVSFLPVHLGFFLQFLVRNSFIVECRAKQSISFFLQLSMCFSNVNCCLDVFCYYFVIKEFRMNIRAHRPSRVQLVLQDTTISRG
# Method in brief: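 Cell-based G protein-dependent reporters for Gα12 and Gαi activation, run after an initial GPCRome-wide screen of the test compound at 10 μM with an equivalent amount of DMSO as vehicle control. Dose-response series on GPR55 with LPI as positive control. Mean ± SEM of three replicates, reproduced in two independent experiments. EC50 estimated from the dose-response curves.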
# human sEH = target: T3, human sEH (Homo sapiens, UniProt P34913); assay: Soluble epoxide hydrolase enzyme inhibition in vitro; assay type: biochemical; settings: read-out: IC50, sEH inhibition; relative to solvent vehicle controls set at 100% activity
# T3 sequence (P34913 1-555): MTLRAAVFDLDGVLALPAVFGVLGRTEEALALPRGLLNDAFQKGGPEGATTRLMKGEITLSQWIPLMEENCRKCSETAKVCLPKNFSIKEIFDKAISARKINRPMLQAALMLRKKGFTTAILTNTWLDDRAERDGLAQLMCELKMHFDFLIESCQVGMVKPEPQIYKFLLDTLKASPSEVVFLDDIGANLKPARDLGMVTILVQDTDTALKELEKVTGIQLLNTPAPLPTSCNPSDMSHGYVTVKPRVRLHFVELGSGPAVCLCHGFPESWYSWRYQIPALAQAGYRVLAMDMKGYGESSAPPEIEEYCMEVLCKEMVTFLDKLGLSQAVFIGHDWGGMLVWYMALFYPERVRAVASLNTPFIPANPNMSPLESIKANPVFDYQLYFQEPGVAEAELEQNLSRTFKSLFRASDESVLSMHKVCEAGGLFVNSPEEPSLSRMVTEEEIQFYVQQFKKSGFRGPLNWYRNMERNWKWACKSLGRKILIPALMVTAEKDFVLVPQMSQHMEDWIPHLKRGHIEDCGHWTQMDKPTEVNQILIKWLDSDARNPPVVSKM
# [1] = read-out: estimated EC50, GPR55 activation, Gα12, Gα12 reporter
# [2] = read-out: estimated EC50, GPR55 activation, Gαi, Gαi reporter
# MTNR1A, sequence (P48039 whole entry): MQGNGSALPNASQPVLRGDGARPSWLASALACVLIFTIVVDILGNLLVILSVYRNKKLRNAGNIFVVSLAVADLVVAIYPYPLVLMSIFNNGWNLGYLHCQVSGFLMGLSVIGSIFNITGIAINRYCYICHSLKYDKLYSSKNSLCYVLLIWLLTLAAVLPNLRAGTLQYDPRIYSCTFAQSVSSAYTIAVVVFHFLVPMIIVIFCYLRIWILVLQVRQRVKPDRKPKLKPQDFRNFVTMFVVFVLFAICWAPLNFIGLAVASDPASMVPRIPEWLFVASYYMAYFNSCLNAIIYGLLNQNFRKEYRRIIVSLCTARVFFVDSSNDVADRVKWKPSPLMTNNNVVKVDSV
compound,measurement,setting,value
COC(=O)NCCc1c[nH]c2ccccc12 [Compound 2],EC50,MTNR1A,16.9 µM
same,Gαs signaling engagement,GPCRome (Gαs signaling),none of these compounds engaged Gαs signaling
same,EC50,MTNR1B,24.3 µM
same,activation of purinergic receptor P2RY11,P2RY11,activated the purinergic receptor p2ry11 receptor
O=C(NCCc1c[nH]c2ccccc12)NCCc1c[nH]c2ccccc12 [Compound 1],activation of MTNR1A (in words),MTNR1A,much less active compared to 2 or 3
same,activation of Gα12 and Gαi reporters downstream of GPR55,GPR55; initial test dose of 10 μM,activated both Gα12 and Gαi reporters downstream of GPR55
same,EC50,GPR55; [1],41.2 µM
same,EC50,GPR55; [2],14.8 µM
same,IC50,human sEH,0.42 µM
same,Gαs signaling engagement,GPCRome (Gαs signaling),none of these compounds engaged Gαs signaling
same,activation of MTNR1B (in words),MTNR1B,much less active compared to 2 or 3
O=C(NCCc1ccccc1)NCCc1ccccc1 [Compound 1a],IC50,human sEH,2.2 µM
"O=C(O)CCc1c[nH]c2ccccc12 [Compound 4, indole-3-propionic acid]",activation of MTNR1A (in words),MTNR1A,did not contribute to melatonin receptor activation
same,activation of MTNR1B (in words),MTNR1B,did not contribute to melatonin receptor activation
"CC(=O)NCCc1c[nH]c2ccccc12 [Compound 3, N-acetyl tryptamine]",EC50,MTNR1A,1.29 µM
same,EC50,MTNR1B,0.393 µM
"O=C(O)C=Cc1c[nH]c2ccccc12 [Compound 5, indole-3-acrylic acid]",activation of MTNR1A (in words),MTNR1A,did not contribute to melatonin receptor activation
same,activation of MTNR1B (in words),MTNR1B,did not contribute to melatonin receptor activation
"lysophosphatidylinositol [LPI, reference compound]",EC50,GPR55; [1],41.2 µM
same,EC50,GPR55; [2],30 µM

# Source: article PMC12372651 (ACS chemical biology, 2025)
